# Shown are actives, neighbours in structure and some others; about 3.9% of the full set was active somewhere.
# SF-1 act = activators of human nuclear receptor SF-1 | Q13285 | CHO-K1 Gal4-SF-1 LBD luciferase reporter; % increase over DMSO SF-1-specific signal | activation, % at 10 µM | actives 1.9% (n = 65,000) | AID 522;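 active = activation above the mean activation of all tested compounds plus 3 SD, cut at about 50% in these data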
#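 material = CHO-K1 cells with Gal4–hSF-1 LBD chimera plus Gal4-driven luciferase | compound = 10 µM single point, 1% DMSO | incubation = 20 h compound exposure at 37 °C after 1 h cell settling | measured by = SteadyLite luciferase luminescence | evaluation = percent activation relative to DMSO median and mock-transfected background | control set = DMSO negative control and −SF1 background wells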
# Jurkat tox 60K = cytotoxic compounds reducing Jurkat cell viability | Jurkat E6.1 viability, ATP luminescence, 48 h | inhibition, % at 4 µM | actives 1.2% (n = 56,000) | AID 463;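 active = inhibition above the mean inhibition of all tested compounds plus 3 SD, cut at about 28% in these data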
# RORa activator = activates the human nuclear receptor RORA; CHO-K1 Gal4-RORA LBD luciferase reporter, luminescence; percent increase over mock-subtracted basal signal; activation, % at 10 µM; actives 1.5% (n = 65,000); AID 560;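 active = activation above the mean of all tested compounds plus 3 SD, cut at about 49% in these data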;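 also: 0% = DMSO-treated RORA cells and 100% = added signal equal to DMSO minus mock-transfected cells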
# HEK293 NFkB inh = lowers PMA/ionomycin-induced NF-kB signal in HEK293 cells | HEK-293 NF-kB luciferase reporter, luminescence | inhibition, % at 3 µM | actives 0.21% (n = 62,000) | AID 465;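 active = inhibition above the mean of all tested compounds plus 3 SD, cut at about 40% in these data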;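 also: 0% = stimulated DMSO wells and 100% = 10 µM reference inhibitor 5653914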
#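 Timing: 1 h pretreatment, 16 h stimulation, 37 °C; system: HEK-293 cells with stable firefly luciferase reporter driven by four HIV NF-kB elements; doses: 3 µM once, 0.30% DMSO; measured by: luciferase luminescence; control set: DMSO and 10 µM reference inhibitor; repeats: single test; reagent: PMA plus ionomycin mix as NF-kB-activating stimulus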
# * = called active by the depositor; / = not tested or not shown.
SMILES,SF-1 act,Jurkat tox 60K,RORa activator,HEK293 NFkB inh
O=C(C1CC(c2ccc(Cl)c(Cl)c2)=NO1)N1CCC2(CC1)OCCO2 (configuration not stated),30,-1,73*,3
COc1cccc(-n2nc(C(=O)N3CCC4(CC3)OCCO4)c3ccccc3c2=O)c1,13,-1,-21,0
Cc1[nH]c2c(C(F)(F)F)cccc2c1CCN,-12,53*,-20,24
COc1ccc(C2NCc3ccc4c(c3-n3cccc32)OCO4)cc1O (configuration not stated),21,78*,50*,26
Nc1ccccc1N=Cc1c(O)n(CCC2=CCCCC2)c(=O)[nH]c1=O,78*,6,44,-2
CCn1nc(-c2ccccc2)nc2c(=O)n(C)c(=O)nc1-2,-95,27,-93,90*
COc1cccc(C2=NOC(C(=O)N3CCC4(CC3)OCCO4)C2)c1 (configuration not stated),56*,0,26,-2
CCC(C)N1C(=O)NC(=O)C2(Cc3cc(C)ccc3N(C)C2)C1=O (configuration not stated),-8,-3,-3,13
O=C(c1cc2ccccn2n1)N1CCC2(CC1)OCCO2,4,/,-10,3
CC(C(=O)N1CCC2(CC1)OCCO2)C1Sc2ccccc2NC1=O (configuration not stated),4,8,-11,13
O=C(C1CCCO1)N1CCC2(CC1)OCCO2 (configuration not stated),-3,-9,-16,11
c1cc2n(c1)-c1c(ccc3c1OCO3)CNC2c1ccc2c(c1)OCO2 (configuration not stated),-12,2,-5,21
CCOC(=O)c1cc2c(cn1)[nH]c1ccccc12,36,/,38,/
COc1ccccc1OCCCn1cc(C(=O)c2ccco2)c2ccccc21,52*,-3,65*,-10
O=C(c1ccc2c(c1)ncn2C1CCCCC1)N1CCC2(CC1)OCCO2,33,54*,25,18
CCOC(=O)C(O)(c1cn(C)c2ccccc12)C(F)(F)F (configuration not stated),6,11,-2,18

# Bioassay records from PubChem BioAssay.
